Data as given in ChEMBL document CHEMBL1135478, “From imidazoles to pyrimidines: new inhibitors of cytokine release” (J Med Chem, 2002).

Columns and labels:
[1] = molecular target: T1, MAP kinase p38 (Homo sapiens, UniProt O15264+Q15759+Q16539+P53778); test: Inhibition of p38 MAP kinase related interleukin (IL1-beta (cytokine) release from human whole blood; assay type: functional, tissue-based
Method in brief: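 Human whole blood preincubated 15 min (37 °C, 5% CO₂) with compound from 70:30 Cremophor EL/ethanol stock dilutions (vehicle 1% in all samples). Stimulated with LPS (E. coli 026:B6), 1 µg/mL, 4 h, 37 °C. Reaction stopped on ice, then centrifuged. Supernatant IL-1β measured by ELISA. IC50 read from semilog plot of % reduction vs vehicle controls. At least duplicate.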

[2] = molecular target: T1, MAP kinase p38; test: Inhibition of p38 MAP kinase related interleukin (IL1-beta (cytokine) release from human peripheral blood mononuclear cells
[3] = molecular target: T1, MAP kinase p38; test: Inhibition of Mitogen-activated protein kinase p38; assay type: protein assay
[4] = molecular target: T1, MAP kinase p38; test: Inhibition of p38 MAP kinase related TNF-alpha release from human whole blood; assay type: functional, tissue-based
[5] = molecular target: T1, MAP kinase p38; test: Inhibition of p38 MAP kinase related TNF-alpha release from peripheral blood mononuclear cells (PBMC); assay type: functional

| Compound | IC50 [1] [µM] | IC50 [2] [µM] | IC50 [3] [µM] | IC50 [4] [µM] | IC50 [5] [µM] |
| --- | --- | --- | --- | --- | --- |
| C[S+]([O-])c1ccc(CSc2nc(-c3ccc(F)cc3)c(-c3ccncc3)[nH]2)cc1 (stereo unspecified) | 2.78 | 0.88 | 4 | 20.3 | 3.65 |
| C[S+]([O-])c1cccc(CSc2nc(-c3ccc(F)cc3)c(-c3ccncc3)[nH]2)c1 (stereo unspecified) | 4.1 | 1 |  | 33.5 | 23.5 |
| C[S+]([O-])c1ccccc1CSc1nc(-c2ccc(F)cc2)c(-c2ccncc2)[nH]1 (stereo unspecified) | 4 | 0.9 |  | 47.5 | 15 |
| CS(=O)(=O)c1ccc(CSc2ncc(-c3ccc(F)cc3)c(-c3ccncc3)n2)cc1 | > 100 | 7.7 |  | > 100 | 17.8 |
| C[S+]([O-])c1ccc(CSc2ncc(-c3ccc(F)cc3)c(-c3ccncc3)n2)cc1 (stereo unspecified) | 45.5 | 5.6 | 36 | 95.5 | 14.1 |
| C[S+]([O-])c1ccc(CSc2ncc(-c3ccc(F)cc3)c(-c3cccnc3)n2)cc1 (stereo unspecified) | > 100 | 75.5 |  | > 100 | 54 |
| C[S+]([O-])c1cccc(CSc2ncc(-c3ccc(F)cc3)c(-c3ccncc3)n2)c1 (stereo unspecified) |  | 5.4 | 19 |  | 6.5 |
| C[S+]([O-])c1ccc(CSc2nc(O)c(-c3ccc(F)cc3)c(-c3ccncc3)n2)cc1 (stereo unspecified) | > 100 | 25.5 |  | > 100 | 27 |
| CSc1ccc(CSc2ncc(-c3ccc(F)cc3)c(-c3ccncc3)n2)cc1 | > 100 | 7.4 |  | > 100 | 60 |
| C[S+]([O-])c1ccc(CSc2ncc(-c3ccncc3)c(-c3ccc(F)cc3)n2)cc1 (stereo unspecified) | > 100 | 17.8 |  | > 100 | 29.9 |
